Data set [1] in a line: Minimum toxic concentration required to cause a microscopically detectable alteration of normal cell morphology of MDCK cells. The note with it: Sendai virus, read-out: MTC.
Data set [2] relates to NSO mouse myeloma cells (Mus musculus). Kind of data set: Cytotoxicity required to inhibit cell proliferation by 50% (tritiated thymidine incorporation in proliferating NSO mouse myeloma cells). On the technique in general: Uptake of a labelled nucleoside into DNA is a usual measure of proliferation.
The test system of data set [3] is MDCK. Kind of data set: Inhibitory activity against Parainfluenza 1 (Sendai) virus (PIV) in MDCK cells. Type of data set: functional. The note with it: Canis lupus familiaris, read-out: ED50 (the source's name). In short, it runs like this: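 Confluent MDCK monolayers infected with Sendai virus (10 HAU/10⁵ cells) and allowed to adsorb for 1 h at 37 °C. Inoculum removed, cells washed three times with PBS, then given fresh medium with 2% FCS. Compounds added after adsorption at several dilutions and kept until the end. Supernatants harvested at different times after challenge and titrated as hemagglutinin units. ED₅₀ derived from these titres.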

In general, CC50 refers to the concentration that lowers cell viability or growth by half. A lower CC50 goes with greater toxicity to the cells.

For the compound `CC1O[C@]1(C)Cc1cc(=O)n(C)c(OC2CCCCC2)n1` (mixture of isomers), the MCC in data set [1] worked out at 342 µM. Further, in data set [2], the CC50 is above 342 µM.
In the case of `Cn1c(OC2CCCCC2)nc(CC2(C)CCCO2)cc1=O` (stereo unspecified), the EC50 in data set [3] amounted to 164 µM. The MCC in data set [1] stood at 326 µM. In data set [2], this compound showed a CC50 of 816 µM.
Regarding `CCCCOc1nc(CC2(c3ccccc3)CCCO2)cc(=O)n1C` (stereo unspecified), the EC50 in data set [3] amounted to 146 µM. In addition, the MCC in data set [1] amounted to 292 µM. The same compound came in with a CC50 in data set [2] of 90 µM.
The matching figures for `COc1nc(CC2(c3ccccc3)CO2)cc(=O)n1C` (stereo unspecified): 0.37 µM, 735 µM and above 360 µM.
For `Cn1c(CC2(c3ccccc3)CO2)cc(=O)n(C)c1=O` (stereo unspecified), the MCC in data set [1] is 0.37 µM. Moreover, the CC50 in data set [2] is 3.7 µM.
On the same counts, the results for `Cn1c(OC2CCCCC2)nc(CC2(c3ccccc3)CO2)cc1=O` (stereo unspecified) are 294 µM and above 294 µM.
For `COc1nc(CC2(C)CCCO2)cc(=O)n1C` (stereo unspecified), the EC50 in data set [3] amounted to 893 µM. In data set [1], the MCC was found to be 893 µM. In data set [2], this compound yielded a CC50 of 1620 µM.
For `Cn1c([C@H]2O[C@H]2c2ccccc2)cc(=O)n(C)c1=O` (racemic), the EC50 in data set [3] was found to be 0.38 µM. Further, the MCC in data set [1] was above 0.8 µM. Besides, the CC50 in data set [2] turned out to be 7.7 µM.
With `CCCOc1nc(CC23CCCC[C@H]2O3)cc(=O)n1C` (stereo partly specified), in data set [1], the MCC was above 352 µM. The CC50 in data set [2] is above 352 µM.
On to `CCCCOc1nc(CC2(C)CCCO2)cc(=O)n1C` (stereo unspecified), for which the EC50 in data set [3] was found to be 186 µM. The MCC in data set [1] is 373 µM. Moreover, in data set [2], the midpoint of cytotoxicity, the CC50, lay at 1080 µM.
Regarding `Cn1c(C2OC2(C)c2ccccc2)cc(=O)n(C)c1=O` (stereo unspecified), the MCC in data set [1] is above 0.81 µM. In data set [2], this compound registered a CC50 of 7.3 µM.
The matching figures for `CCCOc1nc(CC2(c3ccccc3)CO2)cc(=O)n1C` (stereo unspecified): 330 µM and above 330 µM.
With `CCCOc1nc(CC2(c3ccccc3)CCCO2)cc(=O)n1C` (stereo unspecified), in data set [3], the EC50 came to 152 µM. Moreover, the MCC in data set [1] was 305 µM. Also, the CC50 in data set [2] was determined as 170 µM.
Consider `CCCOc1nc(CC2(C)CCCO2)cc(=O)n1C` (stereo unspecified), for which the EC50 in data set [3] amounted to 187 µM. For the same compound, the MCC in data set [1] is above 376 µM. Besides, the CC50 in data set [2] was 860 µM.
For the compound `Cn1c(CC2(C(C)(C)C)CO2)cc(=O)n(C)c1=O` (stereo unspecified), the MCC in data set [1] is above 0.79 µM. Moreover, it took 7.9 µM to reach half-maximal cytotoxicity in data set [2] (CC50).
Take `COc1nc(CC2CCCO2)cc(=O)n1C` (stereo unspecified): the EC50 in data set [3] was above 446 µM. The MCC in data set [1] was 446 µM. The CC50 in data set [2] was 1220 µM.
The matching figures for `CCCOc1nc(CC2CCCO2)cc(=O)n1C` (stereo unspecified): 300 µM, 397 µM and 1020 µM.
For the compound `Cn1c([C@H]2O[C@@H]2c2ccccc2)cc(=O)n(C)c1=O`, the EC50 in data set [3] came out at 193 µM. The MCC in data set [1] turned out to be 380 µM. This compound also came in with a CC50 in data set [2] above 380 µM.
On the same counts, the results for `Cn1c(CC23CCCC[C@@H]2O3)cc(=O)n(C)c1=O` (stereo partly specified) are above 2 µM, above 2 µM and 40 µM.
Take `C[C@@H]1O[C@@]1(C)Cc1cc(=O)n(C)c(=O)n1C`: the MCC in data set [1] is above 2 µM. Besides, the midpoint of cytotoxicity in data set [2], the CC50, lay at 89 µM.
With `Cn1c(CC2(C)CO2)cc(=O)n(C)c1=O` (stereo unspecified), the MCC in data set [1] came to 0.48 µM. For the same compound, in data set [2], it took 4 µM to reach half-maximal cytotoxicity (CC50).
For the compound `Cn1c(C[C@]2(C)CCCO2)cc(=O)n(C)c1=O`, the EC50 in data set [3] stood at 1.11 µM. For the same compound, the MCC in data set [1] is above 223 µM. In data set [2], this compound had a CC50 of 1380 µM.
On the same counts, the results for `COc1nc(CC2(c3ccccc3)CCCO2)cc(=O)n1C` (stereo unspecified) are 166 µM, 383 µM and 130 µM.
On the same counts, the results for `Cn1c(C[C@@H]2CCCO2)cc(=O)n(C)c1=O` are 338 µM, 446 µM and 1220 µM.
As for `C[C@H]1O[C@@]1(C)Cc1cc(=O)n(C)c(=O)n1C`, the MCC in data set [1] was above 2 µM. The same compound showed a CC50 in data set [2] of 89 µM.
Consider `Cn1c(CC23CCC[C@H]2O3)cc(=O)n(C)c1=O` (stereo partly specified), for which, in data set [1], the MCC was above 0.84 µM. In data set [2], the midpoint of cytotoxicity, the CC50, lay at 8.4 µM.
On to `CCCOc1nc(CC2(C)CCCO2)cc(OC)n1` (stereo unspecified), for which the EC50 in data set [3] amounted to 267 µM. The MCC in data set [1] was above 305 µM. The compound also came in with a CC50 in data set [2] of 375 µM.
On the same counts, the results for `CCCCOc1nc(CC2CCCO2)cc(=O)n1C` (stereo unspecified) are 195 µM, 376 µM and 579 µM.
`Cn1c(C[C@]2(c3ccccc3)CCCO2)cc(=O)n(C)c1=O`: in data set [3], the EC50 stood at 116 µM. For the same compound, in data set [1], the MCC was above 333 µM. Moreover, in data set [2], the CC50 is 547 µM.

Values taken from ChEMBL document CHEMBL1134317, “Synthesis, biological evaluation, and pharmacophore generation of uracil, 4(3H)-pyrimidinone, and uridine derivatives as potent and selective inhibitors of parainfluenza 1 (Sendai) virus” (J Med Chem, 2001).
